Data reported in ChEMBL document CHEMBL4513216, “Probing the Open Global Health Chemical Diversity Library for Multistage-Active Starting Points for Next-Generation Antimalarials” (ACS Infect Dis, 2020).

Experiment: Toxicity liver stage against HepG2, at 10uM
Type: cell-based
Set-up: test concentration 10 uM, cell line HepG2-A16-CD81EGFP
Settings: human, HepG2-A16-CD81EGFP cells; read-out: INHIBITION
Outline: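 Uninfected HepG2-A16-CD81EGFP cells, 3 × 10^3 per well, 1536-well, plated on prespotted compound at 10 μM final, parasite-free screening media added to match infected plates; puromycin 10 μM positive, DMSO 0.5% negative; run in parallel with 48 h PbLuc assay at 37 °C, 5% CO2; viability by CellTiter-Glo luminescence, normalized to controls.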

SMILES | cytotoxicity at 10 µM [%]
CC(=O)N1CCC(NC2(Cc3cc(C(C)(C)O)on3)COC2)CC1 | -1.09
FC(F)(F)c1ccc(-c2c[nH]c([C@@H]3COCCN3)n2)cc1 | 1.05
COCCn1c(-c2cccc(OC)c2)cnc1NC(=O)NC1CCCC1 | 12.3
Cc1nn(C)cc1CN1CCCCCC1c1ccc(Cl)cc1 (stereo not given) | 4.93
CCC(C)CNC(=O)[C@@H]1CCCN1c1nccc(Nc2ccccc2)n1 (stereo not given in full) | 3.57
Cn1nc(CNC(=O)C2CCCCC2)cc1C1CC1 | -4.56
O=C1[C@H]2CN(S(=O)(=O)c3cccs3)C[C@H]2CN1CC1CC1 | 2
O=C(NC1CC1)N1Cc2[nH]nc(COCC3CC3)c2C1 | 13.6
Fc1cccnc1N1CCC2(CNCCC2(F)F)C1 (stereo not given) | -7.15
O=S(=O)(C1CC1)N1CCc2ncc(Cn3cncn3)n2CC1 | 3.62
COc1ncnc2c1CCN(c1cccc(F)c1)CC2 | 10.7
COCCO[C@H]1CCN(c2ccc(C)nn2)[C@H]1Cc1cnn(C)c1 | 2.5
CC(C)CCN1C2(CCN(c3ncccn3)C2)c2ccccc2S1(=O)=O (stereo not given) | 1.35
COCCN1C[C@@H](C)[C@@]2(COCCN(C(=O)c3ccoc3)C2)C1 | 7.4
Cc1ccc(C)c(-c2[nH]c3ccccc3c2C(=O)O)c1 | 1.55
O=C(NCCN1CCNCC1)c1nc2ccccc2c(=O)[nH]1 | 8.19
CC(C)C(NC(=O)N1CCN(c2ccc(Cl)cc2)CC1)C(=O)NC1CC1 (stereo not given) | 23.6
O=C(NCc1ccco1)[C@H]1C[C@H]2OCC[C@H]2N(C(=O)c2ccco2)C1 | 2.79
Cc1nocc1C(=O)N1CCc2c(CN(C)C(C)C)n[nH]c2C1 | -12.3
Cc1ccc(CC(=O)N2Cc3nccn3CC(Cn3cccn3)C2)cc1 (stereo not given) | -10.5
COc1cccc(CNCc2ccc(F)c(Cl)c2)c1O | -13.7
Cc1ccc(CN2CCOCC2c2[nH]ncc2C)cn1 (stereo not given) | 4.52

SMILES | cytotoxicity at 10 µM [%]
Cc1cccc(C2(CNC(=O)c3ccnc(N(C)C)c3)CCOCC2)c1 | 2.85
Cc1nn(C)cc1S(=O)(=O)NCC(c1ccccc1Cl)N1CCCC1 (stereo not given) | -1.29
O=C(c1cncnc1)N1CCCC(c2nccs2)C1 (stereo not given) | 6.55
Cc1cc(C)n(C2CCN(Cc3nc4ccccc4n3C)CC2)n1 | 1.64
O=C(NCc1ccccn1)c1cncc(C2CCCN2)n1 (stereo not given) | 3.6
O=C(c1cc[nH]n1)N1CCCC1c1ccccn1 (stereo not given) | -22.5
O=S(=O)(c1ccc(F)cc1)N1CCCC(c2nccs2)C1 (stereo not given) | -6.74
CN1CCc2nc(C3CCCCN3Cc3ccccc3Cl)ncc2C1 (stereo not given) | -27.7
Cc1cccc(-c2cccc(CC3(C(=O)O)CCOCC3)c2)c1 | -25.7
CN1CCC(c2cncc(N(C)C)n2)CC1 | -11.5
O=C1NCCCCC1Sc1ccccc1F (stereo not given) | 9.43
O=C(Cn1nnn(-c2cccs2)c1=O)NCC1CCOC1 (stereo not given) | -40.4
CC(=O)N1CCCC1C(=O)N1CCC(=Cc2cccc(F)c2)CC1 (stereo not given) | 3.5
CCOC(C)C(=O)NS(=O)(=O)c1cccc2cc(C)cnc12 (stereo not given) | -3.14
COc1cc(OC)cc(N2CCC(NCc3cc[nH]n3)C2)c1 (stereo not given) | 2.55
O=C(O)c1cnc2c(cnn2C2CCCC2)c1 | -8.23
Cc1ccc(C(=O)NC2CCN(Cc3nc(C(C)C)no3)CC2)s1 | 3.82
CCN(CC1CCOC1)C(=O)c1ccc(N(C)C)cc1F (stereo not given) | 3.54
CCCNC(=O)Cc1c(C)nc2c(c1C)c(=O)[nH]n2C | 11.4
COc1ccc(F)cc1CSCC(=O)N(C)CCC#N | -2.32
COc1ccccc1S(=O)(=O)CCOC(C)C | 6.24
CCOCCNC(=O)c1ccn(S(=O)(=O)c2ccc(C)cc2)c1 | -3.18

SMILES | cytotoxicity at 10 µM [%]
O=C(C(C1CC1)C1CC1)N1CCC(n2ccnn2)CC1 | -45.7
NC(=O)Nc1cccc(C(=O)N(Cc2ccc(F)cc2)C2CC2)c1 | -10.1
CCOC(C(=O)N1CCn2c(nnc2C(C)C)C1)c1ccccc1 (stereo not given) | 3.84
O=S(=O)(NC1CC1)c1cccc(Br)c1 | -3.52
CCC(C)N(C)S(=O)(=O)c1ccc(CCNC(C)=O)s1 (stereo not given) | -3.45
CN(C)C(C)(C)CNC(=O)C(C)(C)c1ccccc1F | -11.2
Cc1cccc(C(=O)N2C[C@@H]3OCCN(CCN4CCCC4)[C@@H]3C2)n1 | -65
CC1=N[C@@]2(CC[C@@H]3CN(C(=O)NCCc4ccccc4)C[C@@H]32)C(=O)N1 | -75.4
CS(=O)(=O)NC[C@]12COC[C@H]1CN(C(=O)C1CCCCC1)C2 | 3.34
O=C(NCC1CC1)C1=NOC2(CCN(S(=O)(=O)c3cccs3)C2)C1 (stereo not given) | 0.693
CCCOc1cccc(-c2nc3c([nH]2)CCNC3)c1 | -3.38
COc1ccc2c(c1)C(C(=O)N(C)CCn1ccnc1C)CC(=O)N2 (stereo not given) | -44.8
CCSCC(C)NCc1cc(-c2ccco2)on1 (stereo not given) | 1.29
Cc1cc(C)cc(C(C(=O)O)N(C)CCCN2CCOCC2)c1 (stereo not given) | 6.03
O=C(C1COc2ccccc2O1)N1Cc2cnn(CCO)c2C1 (stereo not given) | -3.12
CSc1cccc(NC(=O)N2CCCC(CNC(=O)c3ccco3)C2)c1 (stereo not given) | -2.4
Cc1ccc(-c2ccnc(N[C@H]3COC[C@@H]3N3CCCCC3)n2)c(C)n1 | 3.46
C[C@@H]1CN(C(=O)CCc2nncn2C)C[C@@]1(O)C1CCC1 | -4.97
CN(C)CCN(C)C[C@@H]1CN(Cc2cccc(O)c2)C[C@@H]1CO | 0.972
COCCn1ccnc1C1CCN(C(=O)C(O)c2ccc(F)cc2)CC1 (stereo not given) | 1.73
Cc1[nH]c(-c2ccccc2)nc1C(=O)N1CCc2[nH]cnc2C1C(=O)O (stereo not given) | 2.43
O=C1OC2(CCNCC2)CN1CC(=O)N1CCC1c1cccs1 (stereo not given) | 4.35

SMILES | cytotoxicity at 10 µM [%]
COCCN(C/C=C/c1ccccc1)Cc1ncc[nH]1 | 7.8
Oc1cc(CNCCN2CCCCC2)nc2c(F)cccc12 | -1.16
Cc1ccc2nc(-c3cnc(N)nc3)cc(C(=O)N(C)C)c2c1 | 14
O=C(NCc1nnc2n1CCC2)c1cn(-c2ccccc2)nn1 | -2.4
CC(C)[C@@H]1CN(Cc2cnc(C3CCCCC3)nc2)C[C@H]1C(=O)O | -6.46
COc1cccc(OCC2CCCN(C(=O)c3ncc(F)cc3F)C2)c1 (stereo not given) | 6.35
CCc1noc(CN(CC)C(=O)CC2C(=O)NCCN2CC(C)(C)C)n1 (stereo not given) | 1.83
CN1CCN(CCCNS(=O)(=O)Cc2ccccc2F)CC1 | -11.1
COC[C@@]12CC[C@@H](N3CCOCC3)C[C@H]1CCN(c1ncccc1Cl)C2 | -13.2
Cc1nc(N2CCN(C)CC2)ncc1C(=O)N1CCC(O)(CO)CC1 | -0.395
Cc1cc(N2CCC3(CCC(=O)N(CC4CC4)C3)CC2)nc(N)n1 | 6.92
CC(C)(C)c1ccn(C2(C(=O)O)CCN(c3nccc(N)n3)CC2)n1 | -6.69
Cn1cc(C(=O)Nc2cc(F)ccc2OCC2CCCO2)ccc1=O (stereo not given) | -7.09
Cc1nn(C)c(C)c1C(=O)NCc1ccnc(OCC(F)(F)F)c1 | -10.7
CCOc1ccc(NC(=O)NCc2cccnc2OCC)cc1 | -8.67
O=C(c1ccc2cc[nH]c2c1)N1CCCN(Cc2cscn2)CC1 | -31.7
Cc1noc(C)c1C(=O)NCC(C)N1CCc2ccccc21 (stereo not given) | -17.2
CCn1cc(C(=O)N2CCCC(c3noc(C)n3)C2)cn1 (stereo not given) | 2.17
CCn1cc(CN2CCCN(C(=O)c3ccccc3OC)CC2)cn1 | -11.4
Cn1cnnc1C1CCCN(C(=O)c2ccccn2)C1 (stereo not given) | -8.31
CCn1cc(CN2CCCN(C(=O)c3cccn3C)CC2)cn1 | -5.85
c1cnn(CC2CCCN2Cc2nc(-c3ccoc3)no2)c1 (stereo not given) | -7.07

SMILES | cytotoxicity at 10 µM [%]
COC(=O)C(c1cc(F)ccc1F)N(C)C(=O)c1csnn1 (stereo not given) | 0.144
CC(NC(=O)NCc1ccc(Cl)cc1)c1ccccn1 (stereo not given) | 3.42
Cc1nc(C2CCCN(C(=O)c3ccc(N4CCCC4)nc3)C2)no1 (stereo not given) | -3.06
CC(C)(CO)NCc1ccc(OCc2ccc3c(c2)OCCO3)cc1 | 4.12
O=C(C1CC1)N1CCC2(CCCN2Cc2ccc(F)cc2)CC1 | 3.35
CCC(=O)N1CCC2(CC1)C(=O)N(C)CCN2Cc1csc(C)n1 | 5.59
Cn1cc(CN2CCC3(CC2)CC(Nc2nccs2)CO3)cn1 (stereo not given) | -79.6
CN(C)C[C@H]1OC[C@@H]2CCN(C(=O)Cc3cccs3)C[C@@H]21 | 7.13
COc1cc(N2CCC3(CCCN3Cc3cnn(C)c3)CC2)ncn1 | 6.5
CC(C)CN1CC[C@@H]2[C@@H]1CCN2S(=O)(=O)c1cn(C)cn1 | 7.86
CCc1ncnc2c1CCN(Cc1cccs1)CC2 | 4.98
O=C(C1CCOCC1)N1C[C@H]2CCC[C@@]2(COc2ccccn2)C1 | -0.587
CCN1C[C@H]2C3(CCN(S(=O)(=O)CC)CC3)CC[C@@]2(C(=O)N(C)C)C1 | 2.84
O=C(c1cnccn1)N1CCOC2(CCN(Cc3ccsc3)CC2)C1 | -4.45
CNC(=O)CN1CCO[C@H]2CN(CC3CCOCC3)C[C@H]21 | 12.5
Cc1ccc(CN2CCc3ncnc(-c4ccc(F)cc4)c3CC2)o1 | -9.49
CO[C@@H]1CCN(S(=O)(=O)c2cccs2)[C@H]1Cc1cccnc1 | -80.3
Cc1ccc(Cc2cnc(C3CCNCC3)cn2)cc1 | -31.2
O=C(NCCn1nc(C2CCNC2)c2cccnc21)C1CCC1 (stereo not given) | -7.87
O=C(NC1CC1)N1CCCC2(CCCCN2)C1 (stereo not given) | 8.77
CC(C)COC[C@@H]1CC[C@H]2[C@H](CCN2C(=O)c2ccncc2F)O1 | -0.58
O=C(CC1[C@H]2CN(c3ncccn3)C[C@@H]12)Nc1cccnc1 (stereo not given in full) | -1.55
